Test [1] is filed under the species Homo sapiens. Nature of the test: (§1) Intracellular of AZT-TP concentrations in LAI/HIV-1 infected PMBCs was determined at a conc of 10 uM). The test is classed as functional, organism-based. The gist of the method: (§2)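 PHA-stimulated, LAI/HIV-1-infected PBMCs (donor 2) at 10^6 cells/mL, triplicate, given 10 µM compound ± 50 µM thymidine for 18 h at 37 °C. Cells washed, extracted in 60% methanol overnight at −20 °C, dried and reconstituted. AZT-TP quantified by inhibition of recombinant HIV-1 RT (poly(rA)-oligo(dT), 3H-TTP, 2 h at 37 °C) relative to AZT-TP standards; pmol/10^6 cells.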

The species entered for test [2] is Homo sapiens. The test is described as §1. The test is classed as functional, organism-based. The method, boiled down: as §2
The source holds these as a separate data set.

Test [3] is filed under the species Homo sapiens. Kind of test: Inhibition of Phosphoramidase activity with AZT L-amino acid carbamates. The class given is functional. The note with it: concentration not given here. The gist of the method:
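CEM cells (1.5 × 10^8) sonicated in 1 mL 20 mM Tris-HCl, 500 mM NaCl, pH 7.5. Whole lysate incubated 45 min at 37 °C with phosphoramidate (from 10 mM water stock) and carbamate (from 10 mM DMSO stock), then stopped with methanol. AZT-MP quantified by RP-HPLC-RIA against a no-carbamate control. Mean of two experiments.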

Test [4] is filed under the species Homo sapiens. Kind of test: Effective concentration of required to inhibit the replication of HIV-1 BY 50% in PMBCs from donor 2. The test is classed as functional, organism-based.
For test [5], the species on record is Homo sapiens. Kind of test: Concentration required to kill 50% of PBMCs. The test is classed as functional, organism-based. The method, boiled down: (§3)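 Uninfected PHA-stimulated PBMCs or CEM cells plated at 2.5 × 10^5 cells/well with diluted drug. Incubated 6 days at 37 °C, 10% CO2. XTT/PMS added and incubated 4 h at 37 °C. Absorbance read at 450 nm, 630 nm reference.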

In another test the test system is CCRF-CEM. Kind of test: Concentration required to kill 50% of CEM cells. The test is classed as functional, cell-based. The note with it: Homo sapiens. The method, boiled down:
as §3

For test [6], the species on record is Homo sapiens. Nature of the test: Effective concentration of required to inhibit the replication of HIV-1 BY 50% in PMBCs from donor 1. The test is classed as functional, organism-based.
For test [7], the species on record is Homo sapiens. Nature of the test: Effective concentration required to inhibit the replication of HIV-1 by 50% in PMBCs from donor 1. The class given is functional, organism-based.
For test [8], the species on record is Homo sapiens. Nature of the test: Effective concentration required to inhibit the replication of HIV-1 by 50% in PMBCs from donor 2. The test is classed as functional, organism-based.
Test [9] relates to Human immunodeficiency virus 1. Nature of the test: Concentration required to inhibit HIV-1 replication by 50% in activated PBMCs.
For test [10], the system named is Human immunodeficiency virus 1. Nature of the test: Concentration required to inhibit the production of proviral DNA in unactivated PBMCs.
The species entered for test [11] is Homo sapiens. Kind of test: Effective concentration required to inhibit the replication of HIV-1 by 50% in PMBCs in the absence of thymidine. The class given is functional, organism-based.
The species named for test [12] is Homo sapiens. Kind of test: Effective concentration required to inhibit the replication of HIV-1 by 50% in PMBCs in the presence of thymidine. The class given is functional, organism-based.
Test [13] in a line: Inhibition of AZT-MP production by cell free extracts of CEM cells. The class given is functional, Homo sapiens, CCRF-CEM. More on the design: unit not given here. The gist of the method: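 CEM cells (1.5 × 10^8) sonicated in 1 mL 20 mM Tris-HCl, 500 mM NaCl, pH 7.5. Lysate incubated with phosphoramidate and carbamate, each added from 10 mM stock, for 45 min at 37 °C, then stopped with methanol. AZT-MP quantified by RP-HPLC-RIA against a no-carbamate control. Mean of two experiments.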

The structures appear in SMILES notation.

Turning to `COC(=O)[C@H](Cc1ccccc1)NP(=O)(O)OC[C@H]1O[C@@H](n2cc(C)c(=O)[nH]c2=O)C[C@@H]1N=[N+]=[N-]`, the values for the Concentration (pM (10e6*cells)-1) in the test listed under Homo sapiens [1] and in the test listed under Homo sapiens [2] were 0 and 0.01, respectively.

By inhibition is commonly meant how much of the control response was suppressed. `COC(=O)[C@H](Cc1ccccc1)NC(=O)OC[C@H]1O[C@@H](n2cc(C)c(=O)[nH]c2=O)C[C@@H]1N=[N+]=[N-].COC(=O)[C@H](Cc1ccccc1)NP(=O)(O)OC[C@H]1O[C@@H](n2cc(C)c(=O)[nH]c2=O)C[C@@H]1N=[N+]=[N-]` [listing 1 of 2 here]: the inhibition in the test filed under Homo sapiens [3] worked out at 99.6%.

By EC50 is commonly meant the concentration that produces a half-maximal response. For orientation: IC50 means the concentration that inhibits the measured activity by half. `CNC(=O)[C@@H](Cc1c[nH]c2ccccc12)NP(=O)(O)OC[C@H]1O[C@@H](n2cc(C)c(=O)[nH]c2=O)C[C@@H]1N=[N+]=[N-]`: the EC50 amounted to 180 nM in the test listed under Homo sapiens [4] and 400 nM in the test filed under Homo sapiens [6]. For the same molecule, the IC50 in the test filed under Homo sapiens [5] and with CCRF-CEM was over 100 µM throughout.

In the case of `COC(=O)[C@@H](NP(=O)(O)OC[C@H]1O[C@@H](n2cc(C)c(=O)[nH]c2=O)C[C@@H]1N=[N+]=[N-])C(C)C`, the EC50 worked out at 1300 nM in the test listed under Homo sapiens [7]; 900 nM in the test listed under Homo sapiens [8]; 350 nM in test [9]; 350 nM in the test filed under Homo sapiens [11]; 30 µM in the test listed under Homo sapiens [12]. In addition, the IC100 in test [10] came to 0.1 µM. In addition, the IC50 in the test filed under Homo sapiens [5] and with CCRF-CEM was over 100 µM in each case.

Consider `CNC(=O)[C@H](Cc1c[nH]c2ccccc12)NP(=O)(O)OC[C@H]1O[C@@H](n2cc(C)c(=O)[nH]c2=O)C[C@@H]1N=[N+]=[N-]`, for which the values for the EC50 in the test listed under Homo sapiens [4] and in the test filed under Homo sapiens [6] were 1800 nM and 700 nM, respectively. Besides, the IC50 in the test listed under Homo sapiens [5] and in the test with CCRF-CEM was over 100 µM each time.

With `CNC(=O)[C@@H](Cc1ccccc1)NP(=O)(O)OC[C@H]1O[C@@H](n2cc(C)c(=O)[nH]c2=O)C[C@@H]1N=[N+]=[N-]`, the EC50 in the test filed under Homo sapiens [4] was 100 nM; in the test listed under Homo sapiens [6], 900 nM. Moreover, the IC50 in the test filed under Homo sapiens [5] and in the test on CCRF-CEM was over 100 µM in each case.

As for `COC(=O)[C@H](Cc1ccccc1)NC(=O)OC[C@H]1O[C@@H](n2cc(C)c(=O)[nH]c2=O)C[C@@H]1N=[N+]=[N-].COC(=O)[C@H](Cc1ccccc1)NP(=O)(O)OC[C@H]1O[C@@H](n2cc(C)c(=O)[nH]c2=O)C[C@@H]1N=[N+]=[N-]` [listing 2 of 2 here], the Activity in [13] is listed as 0.03.

Turning to `COC(=O)[C@@H](Cc1ccccc1)NP(=O)(O)OC[C@H]1O[C@@H](n2cc(C)c(=O)[nH]c2=O)C[C@@H]1N=[N+]=[N-]`, the EC50 is 80 nM in the test listed under Homo sapiens [4] and 89 nM in the test listed under Homo sapiens [6]. Moreover, the IC50 in the test listed under Homo sapiens [5] and with CCRF-CEM was over 100 µM in each case.

As for `COC(=O)[C@H](C)NP(=O)(O)OC[C@H]1O[C@@H](n2cc(C)c(=O)[nH]c2=O)C[C@@H]1N=[N+]=[N-]`, the EC50 in the test filed under Homo sapiens [4] is 30 nM; in the test filed under Homo sapiens [6], 50 nM. The IC50 in the test listed under Homo sapiens [5] and in the test on CCRF-CEM was over 100 µM throughout.

These data come from ChEMBL document CHEMBL1134778, “Amino acid phosphoramidate monoesters of 3'-azido-3'-deoxythymidine: relationship between antiviral potency and intracellular metabolism” (J Med Chem, 2001).
